Rows were chosen to be rich in hits. Some 0.74% of all compounds tested hit in one or more screens of this group.
Tn6 DDE FP: DD(E)-Tn6 binding inhibition, primary FP screen; inhibition, % at 8.3 µM; P02675; hit rate 0.21% among 370,000; Fibrin DD(E) TRITC-Tn6 fluorescence polarization displacement;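 active means inhibition above a per-campaign cutoff: mean of compounds within control limits plus 3 SD, cut at about 15% in these data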
ASAP1 inh: blocks human ASAP1-stimulated Arf1 GTP hydrolysis. Q9ULH1. GDP FP detection. inhibition, % at 16.5 µM. hit rate 0.19% among 360,000; in the data active means inhibition above about 25%
Target sequence (Q9ULH1 325-724 limits assumed): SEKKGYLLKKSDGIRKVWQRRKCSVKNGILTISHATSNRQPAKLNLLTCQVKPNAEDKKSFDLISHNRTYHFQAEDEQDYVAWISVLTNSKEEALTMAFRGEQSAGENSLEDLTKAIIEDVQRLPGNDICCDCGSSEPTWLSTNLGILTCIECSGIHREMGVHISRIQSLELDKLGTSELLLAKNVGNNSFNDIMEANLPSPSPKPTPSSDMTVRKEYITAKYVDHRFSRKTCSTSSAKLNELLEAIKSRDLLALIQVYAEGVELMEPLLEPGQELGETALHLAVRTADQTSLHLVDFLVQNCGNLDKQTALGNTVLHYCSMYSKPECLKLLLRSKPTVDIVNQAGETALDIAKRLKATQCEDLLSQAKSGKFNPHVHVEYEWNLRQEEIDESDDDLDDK
Tn7 DDE FP: disrupts Tn7 cyclic peptide binding to fibrin D-Dimer-E complex; hit rate 0.13% among 370,000; inhibition, % at 8.3 µM; FP displacement of FITC-Tn7 peptide from fibrin DD(E); 0% = median of compound wells per plate;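 active means inhibition above the mean of compounds falling within the control limits plus 3 SD of them, cut at about 14% in these data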
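Assay system: Fibrin-DD(E) protein isolated from polymerized human fibrin clots; read-out basis: percent inhibition; medium: Tris/NaCl/CaCl2 buffer, pH 7.8; signal: FP measurement; incubation: 10 min plus 3 h, room temperature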
ARFGAP1 inhibitor: inhibits rat ARF GTPase activating protein 1; Q62848; Arfgap1-stimulated ARF1 GTP hydrolysis, GDP FP detection; inhibition, % at 16.5 µM; hit rate 0.26% among 360,000; AID 651572;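 active means inhibition above a per-plate limit, mean inhibition of low control wells plus 3 SD, cut at about 25% in these data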
Target sequence (Q62848 1-136 limits assumed): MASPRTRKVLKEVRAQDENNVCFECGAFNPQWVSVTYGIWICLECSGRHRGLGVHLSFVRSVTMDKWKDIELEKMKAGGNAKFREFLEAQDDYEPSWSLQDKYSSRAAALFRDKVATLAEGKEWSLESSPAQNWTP
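Material – truncated rat Arfgap1 GAP domain · Buffer or medium – HEPES-based buffer, pH 7.5 · Reagent – human ARF1(Δ1-17)-GTP substrate · Dosing – 16.5 µM single point, 1.26% DMSO · Schedule – GTP hydrolysis reaction 2 h at 25 °C · Technique – GDP detection by fluorescence polarization · Benchmarks – No-Arfgap1 wells (100%) versus DMSO full-reaction wells (0%) · Repeats – single replicate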
DDE Tn7 confirm: DD(E)-Tn7 binding inhibition, FP confirmation | shares compounds with Tn7 DDE FP | FP displacement of TRITC-Tn7 peptide from DD(E); 0% set at plate's compound-well median | inhibition, % at 8.3 µM | hit rate 5% among 460;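 active means inhibition above the campaign cutoff, the mean of compounds within control limits plus 3 SD, cut at about 14% in these data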;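 further: displacers lower polarization since freed probe rises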
Tn7 DDE ctr: counter-screen for inhibitors of Tn7 peptide binding to fibrin DD(E). shares compounds with Tn7 DDE FP. TRITC-Tn7 probe displacement, fluorescence polarization. inhibition, % at 8.3 µM. hit rate 3% among 460. AID 720633;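 active means inhibition above the cutoff, the mean of compounds lying between the control bounds plus 3 SD of those compounds, cut at about 17% in these data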
Tn6 DDE ctr: counter-screen hit for Tn6 peptide-fibrin DD(E) binding disruption | shares compounds with Tn6 DDE FP | inhibition, % at 8.3 µM | TRITC-Tn6 fluorescence polarization displacement; 0% = median of compound wells, not DMSO | hit rate 2% among 680;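 active means inhibition above the mean of test compounds lying between the control limits plus 3 SD of those, cut at about 14% in these data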
Tn6 DDE conf: DD(E)-Tn6 binding inhibition, FP confirmation. shares compounds with Tn6 DDE FP. FP displacement of TRITC-Tn6 peptide from DD(E); 0% = per-plate median of test wells. inhibition, % at 8.3 µM. hit rate 10% among 680;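 active means inhibition above the mean of compounds lying within the control limits plus 3 SD, cut at about 16% in these data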
Large screens that a line does not name were inactive (follow-up assays come after a bar, where shown).

CCOC(=O)c1oc2cccc(O)c2c1C	none
CC1(C)CC(=O)C(C=Nc2ccc(C(=O)c3ccccc3)cc2N=CC2=C(O)CC(C)(C)CC2=O)=C(O)C1	Tn6 DDE FP 19, Tn7 DDE FP 14 | DDE Tn7 confirm inactive | Tn7 DDE ctr inactive | Tn6 DDE ctr inactive | Tn6 DDE conf inactive
COC(=O)c1ccc(Cn2c(C)c(C(=O)NCc3ccc(Cl)c(Cl)c3)sc2=O)o1	none
CC(Cl)C(=O)N1CCC(C(=O)NC2CCCc3ccccc32)CC1 (centres undefined)	none (no result: ASAP1 inh, ARFGAP1 inhibitor)
O=C(NCCO)[C@H](Cc1ccccc1)NC1(C(=O)NCCN2CCOCC2)CCCCC1	none (no result: ASAP1 inh, ARFGAP1 inhibitor)
COCCN1Cc2cc(C(=O)OC)c3c(c2C1=O)c1cc(OC)ccc1n3S(=O)(=O)c1ccc(F)cc1	none
Cc1ccc(Cn2ccsc2=NC(=O)COC(=O)c2ccc(NC(=O)CC#N)cc2)cc1	Tn6 DDE FP 16 | Tn6 DDE ctr inactive | Tn6 DDE conf inactive
Cc1cc(C(=O)c2ccccc2)cc(C)c1O	none
COC(=O)C1=C(C)N(C)C(=NCc2cc(OC)c(OC)c(OC)c2)NC1c1cccc(F)c1 (centres undefined)	none
Cc1ccccc1NC(=S)NCc1ccc2c(c1)cc(C)n2C	Tn6 DDE FP 20 | Tn6 DDE ctr inactive | Tn6 DDE conf inactive
O=C(Nc1ccc2nc(-c3ccccc3)[nH]c2c1)c1ccco1	none
COC(=O)c1cccc(-n2c(C)cc(O)cc2=O)c1	none
CC(=N\NC(=O)c1ccc([N+](=O)[O-])cc1)/C(=N/O)C(=O)Nc1ccccc1	Tn7 DDE FP 15.7 | DDE Tn7 confirm inactive | Tn7 DDE ctr inactive
C[C@H]1CN([C@@H](C)CO)C(=O)CCCn2cc(nn2)CO[C@@H]1CN(C)S(=O)(=O)c1ccccc1F	none
COc1ccccc1NS(=O)(=O)c1cccc(C(=O)N2CCN(C(=O)c3ccco3)CC2)c1	Tn6 DDE FP 16 | Tn6 DDE ctr inactive | Tn6 DDE conf inactive
O=C(c1cccs1)N1CCC(Cc2ccccc2)CC1	Tn7 DDE FP 14 | DDE Tn7 confirm inactive | Tn7 DDE ctr inactive
CCCC(=O)OC[C@H]1CN(C2CCCC2)S(=O)(=O)c2c(F)cccc2O1	none
O=C1CC(c2ccc3c(c2)OCO3)c2cc3c(cc2N1)OCO3 (centres undefined)	none
O=C(COc1ccc(/C=N/NC(=O)c2ccncc2)cc1)Nc1ccccc1	none
O=C1c2ccccc2-c2onc3ccc(N4CCCC4)c1c23	Tn6 DDE FP 100, Tn7 DDE FP 32 | DDE Tn7 confirm inactive | Tn7 DDE ctr 93 | Tn6 DDE ctr inactive | Tn6 DDE conf 93
COc1ccc2ccccc2c1C(O)c1nccn1C (centres undefined)	Tn6 DDE FP 17, Tn7 DDE FP 33 | DDE Tn7 confirm 17 | Tn7 DDE ctr inactive | Tn6 DDE ctr 17 | Tn6 DDE conf inactive
CC(CNC(=O)C(C)(C)C)NC(=O)C(C)(C)C (centres undefined)	none
COc1ccc2oc(C(=O)OCC(=O)N3CCCC(C)C3)c(C)c2c1 (centres undefined)	none
Cc1cc2ncn(S(=O)(=O)N3CCCCC3)c2cc1C	Tn7 DDE FP 14.4 | DDE Tn7 confirm inactive | Tn7 DDE ctr inactive
c1ccc(CN2CCCC3CC2c2ccccc23)cc1 (centres undefined)	none
Cc1cc2nc3c(=O)[nH]c(=S)[nH]c3nc2cc1NC(=O)C(F)(F)F	Tn7 DDE FP 15.7 | DDE Tn7 confirm inactive | Tn7 DDE ctr inactive
CCNc1ccc2noc3c2c1C(=O)c1ccccc1-3	Tn6 DDE FP active, Tn7 DDE FP 17 | DDE Tn7 confirm 53 | Tn7 DDE ctr 93 | Tn6 DDE ctr 53 | Tn6 DDE conf 93
Cc1ccc(NC(=O)Cn2c(O)c(N=NC(N)=O)c3ccccc32)cc1	Tn7 DDE FP 14.4 | DDE Tn7 confirm inactive | Tn7 DDE ctr inactive
CCCCCCCCCCCCN1CCSCCS1(=O)=O	none
Cc1ccccc1CN1[C@@H](C)[C@H](c2ccccc2)Oc2cccc(NCC(C)C)c2S1(=O)=O	none
CCOC(=O)c1oc2cccc(O)c2c1CN(Cc1ccccc1)C(C)=O	Tn7 DDE FP 14.2 | DDE Tn7 confirm inactive | Tn7 DDE ctr inactive
CCCC(NC(=O)CNC(=O)C(C)(C)C)C(=O)O (centres undefined)	Tn6 DDE FP 16 | Tn6 DDE ctr inactive | Tn6 DDE conf inactive
CCCCOCC1CN(Cc2ccccc2OC)S(=O)(=O)c2cc(Cl)ccc2O1 (centres undefined)	none
O=C(CN1C2CCCC1CC(NC(=O)C1CCCCC1)C2)NCc1ccc(F)cc1 (centres undefined)	Tn6 DDE FP 16 | Tn6 DDE ctr inactive | Tn6 DDE conf inactive
COC(=O)[C@]12C[C@H](CC(=O)NCc3cccc4ccccc34)C(=O)N(Cc3ccc4c(c3)OCO4)C1=C[C@H](C(C)(C)C)O[C@@H]2C	none
O=C1CN(C(=O)c2ccc3nc(Cc4cccc(Cl)c4)oc3c2)CCN1	Tn7 DDE FP 13.8 | DDE Tn7 confirm inactive | Tn7 DDE ctr inactive
COc1cc(O)c(C(CCN2CCOCC2)c2ccc(N(C)C)cc2)c(OC)c1 (centres undefined)	Tn7 DDE FP 14.2 | DDE Tn7 confirm inactive | Tn7 DDE ctr inactive
CN(C)c1ccc2nc3c(=O)[nH]c(=O)nc-3n(CC(O)C(O)C(O)CO)c2c1 (centres undefined)	Tn6 DDE FP 73 | Tn6 DDE ctr inactive | Tn6 DDE conf inactive
COc1cccc(NC2=C(NCCO)C(=O)c3ccccc3C2=O)c1	none
COc1cc2c(c(OC)c1OC)-c1ccc(NCc3ccccc3)c(=O)cc1C(NC(C)=O)CC2 (centres undefined)	Tn7 DDE FP 14.6 | DDE Tn7 confirm inactive | Tn7 DDE ctr inactive
COc1cccc(CNC(=O)c2cc3c(C)nc4ccccc4c3o2)c1	none
CC(C)(C)OC(=O)N1CCC2CCN(S(=O)(=O)c3ccccc3)CC21 (centres undefined)	none
COC(=O)CC1(C(=O)OC)Nc2cc(Cl)c(Cl)cc2S(=O)(=O)N1O (centres undefined)	Tn6 DDE FP 124, Tn7 DDE FP 88 | DDE Tn7 confirm 60 | Tn7 DDE ctr 58 | Tn6 DDE ctr 60 | Tn6 DDE conf 58
CCOC(=O)/C(C)=N/NC(=O)c1ccc([N+](=O)[O-])cc1	none
O=C(c1oc2ccccc2c1N1CCCCC1)N1CCCCC1	Tn7 DDE FP 14.9 | DDE Tn7 confirm inactive | Tn7 DDE ctr inactive
Nc1nc2c(c(=O)[nH]1)CN(Cc1ccccc1)CC2	none
